Variants at the floor of the assay were thinned out.

We go through 37 variants from the RNAGym collection of RNA variant scans (doi:10.1126/science.aae0568).

Sequences and labels used below:
B1: tRNA (parent)
chain: GUUCCGUUGGCGUAAUGGUAACGCGUCUCCCUCCUAAGGAGAAGACUGCGGGUUCGAGUCCCGUACGGAACG

Variants of B1 are the subject of this data set. The experiment in a line: yeast fitness relative to wild type (ratio to wild type); higher = fitter; tRNA-Arg(CCU), competitive growth, 37 C, YPD. The procedure, abridged: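 A pool of Saccharomyces cerevisiae strains, each with a tRNA-Arg(CCU) gene variant at the native genomic locus, was competed in YPD at 37°C for 24 hours across six parallel replicates. The variants had been chemically synthesised at a 3% per-site mutation rate over 69 sites, and gene amplicons before and after competition were read by 100-nucleotide paired-end sequencing. Darwinian fitness relative to wild type rested on changes in genotype frequencies. Genotypes required ≥ 100 starting reads, and estimates < 0.5 were set to 0.5.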
In the case of GUUCCGUUGGCGUAAUGGUAACGCGUCUCCCUCCUAAGGAGAAGACUGCGGGUUCGAGACCCGGACGGAACG [U59A U64G], the yeast fitness came to 0.52.

In the case of GUUCCGUUGGCGUAAUGGUAACGCGUCUCCCUCCUAAGGAGAAGACUGCGGGUUCGAGUUCCGUACAGAACG [C60U G67A], the yeast fitness was found to be 0.721.

Regarding GUUCCGUUGGCGUAAUGGUAACGCGUCUCCCUCCUAAGGAGAAGACUGCGGGUUCGAGUAUCCUAUGGAACG [C60A C61U G63C C66U], the yeast fitness is ≤ 0.5.

On to GUUCCGUUGGCGUAAUGGUAACGCGUCUCCCUCCUAAGGAGAAGACUGCGGGUUCGAGUGACGUACGGGACG [C60G C61A A69G], for which the yeast fitness was 0.586.

As to GUUCCGUUGGCGUAAUGGUAACGCGUCUCCCUCCUAAGGAGAAGACUGCGGGUUCGAGUCGCGUAUGGAACG [C61G C66U], the yeast fitness stood at 0.635.

Consider GUUCCGUUGGCGUAAUGGUAACGCGUCUCCCUCCUAAGGAGAAGACUGCGGGUUCGAGCCACGUAAGGAACG [U59C C61A C66A], for which the yeast fitness was ≤ 0.5.

As to GUUCCGUUGGCGUAAUGGUAACGCGUCUCCCUCCUAAGGAGAAGACUGCGGGUUCGAGUACGGUACGGACCG [C60A C62G A70C], the yeast fitness is ≤ 0.5.

For GUUCCGUUGGCGUAAUGGUAACGCGUCUCCCUCCUAAGGAGAAGACUGCGGGUUCGAGACCGGUACAGAACG [U59A C62G G67A], the yeast fitness was ≤ 0.5.

As for GUUCCGUUGGCGUAAUGGUAACGCGUCUCCCUCCUAAGGAGAAGACUGCGGGUUCGAGUCACGUACGGACCG [C61A A70C], the yeast fitness came out at 0.694.

With GUUCCGUUGGCGUAAUGGUAACGCGUCUCCCUCCUAAGGAGAAGACUGCGGGUUCGAGUACCGUUCGGAUCG [C60A A65U A70U], the yeast fitness was found to be 0.53.

Consider GUUCCGUUGGCGUAAUGGUAACGCGUCUCCCUCCUAAGGAGAAGACUGCGGGUUCGAGUCACGUAGGGAACG [C61A C66G], for which the yeast fitness was 0.572.

For GUUCCGUUGGCGUAAUGGUAACGCGUCUCCCUCCUAAGGAGAAGACUGCGGGUUCGAGUGCCGUAGGGGACG [C60G C66G A69G], the yeast fitness is 0.593.

Regarding GUUCCGUUGGCGUAAUGGUAACGCGUCUCCCUCCUAAGGAGAAGACUGCGGGUUCGAGUCACGUACGGGACG [C61A A69G], the yeast fitness came to 0.584.

Turning to GUUCCGUUGGCGUAAUGGUAACGCGUCUCCCUCCUAAGGAGAAGACUGCGGGUUCGAGUACCGUGCGGAACG [C60A A65G], the yeast fitness was determined as 0.573.

In the case of GUUCCGUUGGCGUAAUGGUAACGCGUCUCCCUCCUAAGGAGAAGACUGCGGGUUCGAGUGCCGUACGCAACG [C60G G68C], the yeast fitness is 0.603.

In the case of GUUCCGUUGGCGUAAUGGUAACGCGUCUCCCUCCUAAGGAGAAGACUGCGGGUUCGAGACCCGUACGUAACG [U59A G68U], the yeast fitness is 0.769.

For the variant GUUCCGUUGGCGUAAUGGUAACGCGUCUCCCUCCUAAGGAGAAGACUGCGGGUUCGAGACCCGUACGAAACG [U59A G68A], the yeast fitness turned out to be 0.791.

On to GUUCCGUUGGCGUAAUGGUAACGCGUCUCCCUCCUAAGGAGAAGACUGCGGGUUCGAUUCCCGUGCAGAACG [G58U A65G G67A], for which the yeast fitness is ≤ 0.5.

Consider GUUCCGUUGGCGUAAUGGUAACGCGUCUCCCUCCUAAGGAGAAGACUGCGGGUUCGACCCCCGUACGGAGCG [G58C U59C A70G], for which the yeast fitness turned out to be 0.706.

GUUCCGUUGGCGUAAUGGUAACGCGUCUCCCUCCUAAGGAGAAGACUGCGGGUUCGAGGCCUGUACGGAACG [U59G C62U]: the yeast fitness turned out to be 0.875.

With GUUCCGUUGGCGUAAUGGUAACGCGUCUCCCUCCUAAGGAGAAGACUGCGGGUUCGAGUGCCAUACAGAACG [C60G G63A G67A], the yeast fitness was ≤ 0.5.

GUUCCGUUGGCGUAAUGGUAACGCGUCUCCCUCCUAAGGAGAAGACUGCGGGUUCGAGUCGCCUACGGAACG [C61G G63C]: the yeast fitness was found to be 0.532.

Consider GUUCCGUUGGCGUAAUGGUAACGCGUCUCCCUCCUAAGGAGAAGACUGCGGGUUCGAGUCGCGUGUGGGACG [C61G A65G C66U A69G], for which the yeast fitness worked out at 0.646.

Take GUUCCGUUGGCGUAAUGGUAACGCGUCUCCCUCCUAAGGAGAAGACUGCGGGUUCGAGACCCGUAUGGAACG [U59A C66U]: the yeast fitness came out at 0.815.

Consider GUUCCGUUGGCGUAAUGGUAACGCGUCUCCCUCCUAAGGAGAAGACUGCGGGUUCGAGACCCGUAGGGAACG [U59A C66G], for which the yeast fitness was determined as 0.669.

In the case of GUUCCGUUGGCGUAAUGGUAACGCGUCUCCCUCCUAAGGAGAAGACUGCGGGUUCGAGCCUCGUACGGAACG [U59C C61U], the yeast fitness stood at 0.839.

In the case of GUUCCGUUGGCGUAAUGGUAACGCGUCUCCCUCCUAAGGAGAAGACUGCGGGUUCGAGUUCGGUACGGAACG [C60U C62G], the yeast fitness was 0.688.

Regarding GUUCCGUUGGCGUAAUGGUAACGCGUCUCCCUCCUAAGGAGAAGACUGCGGGUUCGAGUUCAGUACGGAACG [C60U C62A], the yeast fitness is ≤ 0.5.

As for GUUCCGUUGGCGUAAUGGUAACGCGUCUCCCUCCUAAGGAGAAGACUGCGGGUUCGACUCCCGUAGGGAACG [G58C C66G], the yeast fitness amounted to 0.711.

In the case of GUUCCGUUGGCGUAAUGGUAACGCGUCUCCCUCCUAAGGAGAAGACUGCGGGUUCGACUCCCGUAAGGAACG [G58C C66A], the yeast fitness came out at 0.717.

In the case of GUUCCGUUGGCGUAAUGGUAACGCGUCUCCCUCCUAAGGAGAAGACUGCGGGUUCGAGCCCCGUCCGGAACG [U59C A65C], the yeast fitness came to 0.837.

Turning to GUUCCGUUGGCGUAAUGGUAACGCGUCUCCCUCCUAAGGAGAAGACUGCGGGUUCGAGGCCCGUUCGGAACG [U59G A65U], the yeast fitness was 0.917.

GUUCCGUUGGCGUAAUGGUAACGCGUCUCCCUCCUAAGGAGAAGACUGCGGGUUCGAGGCCCGUGCGGAACG [U59G A65G]: the yeast fitness came to 0.965.

As for GUUCCGUUGGCGUAAUGGUAACGCGUCUCCCUCCUAAGGAGAAGACUGCGGGUUCGAGUUCCGCACGGAACG [C60U U64C], the yeast fitness turned out to be 0.833.

GUUCCGUUGGCGUAAUGGUAACGCGUCUCCCUCCUAAGGAGAAGACUGCGGGUUCGACUCCUGUACGGAACG [G58C C62U]: the yeast fitness stood at 0.893.

On to GUUCCGUUGGCGUAAUGGUAACGCGUCUCCCUCCUAAGGAGAAGACUGCGGGUUCGAGACCCGUGCGGAACG [U59A A65G], for which the yeast fitness worked out at 1.11.

GUUCCGUUGGCGUAAUGGUAACGCGUCUCCCUCCUAAGGAGAAGACUGCGGGUUCGAGUCGCGUACGGAUCG [C61G A70U]: the yeast fitness was 0.772.
